Series [1] has as its target Macrophage metalloelastase (Homo sapiens, UniProt P39900). In words: Inhibition of recombinant human MMP12 using Mca-Lys-Pro-Leu-Gly-Leu-Dap(Dnp)-Ala-Arg-NH2 as substrate preincubated for 3 hrs followed by substrate addition and measured every 10 secs for 15 mins by fluorescence assay. The essentials: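 Inhibitor at seven concentrations, 3 h at 25 °C; 2 µM final substrate. Fluorescence read at ex 325/em 400 nm. Done in triplicate. IC50 fitted as vi/v0 = 1/(1+[I]/IC50).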

The target of series [2] is Matrix metalloproteinase-9 (Homo sapiens, UniProt P14780). In words: Inhibition of recombinant human MMP9 using Mca-Lys-Pro-Leu-Gly-Leu-Dap(Dnp)-Ala-Arg-NH2 as substrate preincubated for 3 hrs followed by substrate addition and measured every 10 secs for 15 mins by fluorescence assay. In short, it runs like this:
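Pro-enzyme activated just before use with 1 mM APMA for 1 h at 37 °C; 1.3 nM final enzyme. Inhibitor at seven concentrations, 3 h at 25 °C; 2 µM final substrate. Fluorescence read at ex 325/em 400 nm. Done in triplicate. IC50 fitted as vi/v0 = 1/(1+[I]/IC50).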

Series [3] can be described thus: Solubility in water. Format: physicochemical.

The values below come from ChEMBL document CHEMBL4261655, “Matrix metalloproteinase-12 inhibitors: synthesis, structure-activity relationships and intestinal absorption of novel sugar-based biphenylsulfonamide carboxylates” (Bioorg Med Chem, 2018).

Some results are limits rather than exact numbers.

Chain of Matrix metalloproteinase-9 (P14780 whole entry): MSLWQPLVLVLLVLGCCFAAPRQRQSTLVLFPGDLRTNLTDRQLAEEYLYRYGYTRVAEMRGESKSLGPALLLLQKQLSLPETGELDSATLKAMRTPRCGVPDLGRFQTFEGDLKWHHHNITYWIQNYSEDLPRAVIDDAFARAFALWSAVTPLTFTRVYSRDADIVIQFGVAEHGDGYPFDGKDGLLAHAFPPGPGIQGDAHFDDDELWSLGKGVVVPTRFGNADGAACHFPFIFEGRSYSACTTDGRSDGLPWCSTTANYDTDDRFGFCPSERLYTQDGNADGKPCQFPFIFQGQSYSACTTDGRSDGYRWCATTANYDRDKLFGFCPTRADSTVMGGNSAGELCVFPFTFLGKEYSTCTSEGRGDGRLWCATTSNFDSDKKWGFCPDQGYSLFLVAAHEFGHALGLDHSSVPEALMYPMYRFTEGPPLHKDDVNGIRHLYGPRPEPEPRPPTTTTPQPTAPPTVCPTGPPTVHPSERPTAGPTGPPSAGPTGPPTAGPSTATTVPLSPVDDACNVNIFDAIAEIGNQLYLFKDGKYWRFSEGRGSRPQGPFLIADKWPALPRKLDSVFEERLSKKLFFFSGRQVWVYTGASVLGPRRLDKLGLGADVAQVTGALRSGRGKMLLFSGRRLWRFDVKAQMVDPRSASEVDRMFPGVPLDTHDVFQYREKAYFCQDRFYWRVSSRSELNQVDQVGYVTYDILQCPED
Chain of Macrophage metalloelastase (P39900 whole entry): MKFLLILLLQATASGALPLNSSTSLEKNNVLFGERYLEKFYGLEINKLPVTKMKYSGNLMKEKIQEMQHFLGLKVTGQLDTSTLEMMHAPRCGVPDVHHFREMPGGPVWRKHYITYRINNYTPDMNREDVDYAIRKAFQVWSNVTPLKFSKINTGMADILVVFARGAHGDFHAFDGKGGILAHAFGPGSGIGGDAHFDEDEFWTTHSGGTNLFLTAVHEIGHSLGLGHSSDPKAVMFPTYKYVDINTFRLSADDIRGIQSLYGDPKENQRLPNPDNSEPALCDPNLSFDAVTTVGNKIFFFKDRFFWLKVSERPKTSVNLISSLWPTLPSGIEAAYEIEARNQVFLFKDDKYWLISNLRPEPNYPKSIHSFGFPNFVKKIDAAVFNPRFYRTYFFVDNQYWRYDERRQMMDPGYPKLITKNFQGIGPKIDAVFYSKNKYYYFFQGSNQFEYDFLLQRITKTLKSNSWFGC

On to `CO[C@@H]1O[C@H](CNC(=S)NCCN([C@@H](C(=O)O)C(C)C)S(=O)(=O)c2ccc(-c3ccccc3)cc2)[C@@H](O)[C@H](O)[C@H]1O`, for which the values for the IC50 in series [1] and in series [2] were 65 nM and 520 nM, respectively.
For the compound `CC(=O)N[C@@H]1[C@@H](OC(C)=O)[C@H](OC(C)=O)[C@@H](COC(C)=O)O[C@H]1N([C@@H](C(=O)O)C(C)C)S(=O)(=O)c1ccc(-c2ccccc2)cc1`, the IC50 (commonly the concentration needed to halve the response being measured) in series [1] was 40000 nM.
Regarding `CC(=O)N[C@@H]1[C@@H](O)[C@H](O)[C@@H](CO)O[C@H]1NC(=S)NCCN([C@@H](C(=O)O)C(C)C)S(=O)(=O)c1ccc(-c2ccccc2)cc1`, the IC50 turned out to be 40 nM in series [1] and 5400 nM in series [2]. Moreover, the solubility (in general, how much of the substance goes into solution per volume) in series [3] was more than 5 mM.
In the case of `CC(C)[C@H](C(=O)O)N(CCNC(=S)N[C@@H]1O[C@H](CO)[C@@H](O)[C@H](O)[C@H]1O)S(=O)(=O)c1ccc(-c2ccccc2)cc1`, the IC50 worked out at 98 nM in series [1] and 1120 nM in series [2].
In the case of `CC(=O)N[C@@H]1[C@@H](O)[C@H](O)[C@@H](CO)O[C@H]1N([C@@H](C(=O)O)C(C)C)S(=O)(=O)c1ccc(-c2ccccc2)cc1`, in series [1], the IC50 was 9200 nM.
As for `CO[C@@H]1O[C@H](CN([C@@H](C(=O)O)C(C)C)S(=O)(=O)c2ccc(-c3ccccc3)cc2)C(O)[C@H](O)C1NC(C)=O` (single isomer, unassigned), the IC50 in series [1] came to 41 nM; in series [2], 890 nM.
Turning to `CC(=O)OC[C@H]1O[C@@H](N([C@@H](C(=O)O)C(C)C)S(=O)(=O)c2ccc(-c3ccccc3)cc2)[C@H](OC(C)=O)[C@@H](OC(C)=O)[C@@H]1OC(C)=O`, the IC50 in series [1] is 9600 nM.
For `CO[C@@H]1O[C@H](CN([C@@H](C(=O)O)C(C)C)S(=O)(=O)c2ccc(-c3ccccc3)cc2)[C@@H](OC(C)=O)[C@H](OC(C)=O)[C@H]1NC(C)=O`, the IC50 is 83 nM in series [1] and 1240 nM in series [2].
The like results for `CO[C@@H]1O[C@H](CNC(=S)NCCN([C@@H](C(=O)O)C(C)C)S(=O)(=O)c2ccc(-c3ccccc3)cc2)[C@@H](OC(C)=O)[C@H](OC(C)=O)[C@H]1OC(C)=O` were, in that order, 20 nM and 32 nM.
The like results for `CC(C)[C@H](C(=O)O)N([C@@H]1O[C@H](CO)[C@@H](O)[C@H](O)[C@H]1O)S(=O)(=O)c1ccc(-c2ccccc2)cc1` were, in that order, 1300 nM and more than 50000 nM.
For `CC(=O)N[C@@H]1[C@@H](OC(C)=O)[C@H](OC(C)=O)[C@@H](COC(C)=O)O[C@H]1NC(=S)NCCN([C@@H](C(=O)O)C(C)C)S(=O)(=O)c1ccc(-c2ccccc2)cc1`, the IC50 came to 18 nM in series [1] and 1200 nM in series [2].
The like results for `CO[C@@H]1O[C@H](CN([C@@H](C(=O)O)C(C)C)S(=O)(=O)c2ccc(-c3ccccc3)cc2)[C@@H](OC(C)=O)[C@H](OC(C)=O)[C@H]1OC(C)=O` were, in that order, 84 nM and 2600 nM.
`CO[C@@H]1O[C@H](CN([C@@H](C(=O)O)C(C)C)S(=O)(=O)c2ccc(-c3ccccc3)cc2)[C@@H](O)[C@H](O)[C@H]1O`: the IC50 amounted to 51 nM in series [1] and 2200 nM in series [2].
On the same counts, the results for `CC(=O)OC[C@H]1O[C@@H](NC(=S)NCCN([C@@H](C(=O)O)C(C)C)S(=O)(=O)c2ccc(-c3ccccc3)cc2)[C@H](OC(C)=O)[C@@H](OC(C)=O)[C@@H]1OC(C)=O` are 19 nM and 880 nM.
